# Compound activity as filed in PubChem BioAssay.
# Shown are actives, neighbours in structure and some others; about 2.3% of the full set was active somewhere.
# TbMetRS inhib: Trypanosoma brucei MetRS inhibition | purified T. brucei MetRS, ATP depletion, Kinase-Glo luminescence | inhibition, % at 11.9 µM | 360,000 tested, 0.4% active | AID 624268;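 active = inhibition above a per-plate cutoff of the control wells' mean inhibition plus 3 SD, cut at about 5.5% in these data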;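 note: 0% = DMSO wells median and 100% = median of wells with control inhibitor compound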
#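 System: purified T. brucei MetRS enzyme / Detection: Kinase-Glo luciferase luminescence reporting remaining unconsumed ATP / Medium: HEPES buffer with MgCl2, KCl, DTT, spermine, BSA, pyrophosphatase / Replication: singlicate, one well per compound / Evaluation: percent inhibition relative to median high and low control wells / Schedule: 2 h aminoacylation at 25 °C after 15 min preincubation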
# ADAM17 inh: inhibits human ADAM17; P78536; recombinant ADAM17, EDANS/DABCYL FRET peptide cleavage; inhibition, % at 6.95 µM; 370,000 tested, 0.83% active;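 active = inhibition above the mean of compounds lying between control limits plus 3 SD, set per campaign, cut at about 8.5% in these data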;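 note: 0% = DMSO-only wells as the low control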
# PLC-beta3 inh: PLC-beta3 (human) inhibition, primary screen | Purified PLC-beta3, fluorogenic substrate, fluorescence | inhibition, % at 12.2 µM | 370,000 tested, 0.18% active | AID 720704; in the data active = inhibition above about 11%;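 note: 0% = median of compound wells on plate and 100% = full blocker control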
# PLC-gamma1 inh: blocks human PLC-gamma1 enzyme activity | P19174 | purified PLC-gamma1, fluorogenic substrate, fluorescence | inhibition, % at 12.2 µM | 370,000 tested, 0.84% active; in the data active = inhibition above about 9.5%
# ADAM10 inh: ADAM10 inhibition, QFRET primary screen. inhibition, % at 7 µM. recombinant ADAM10, EDANS/DABCYL FRET peptide cleavage, 3 h. 370,000 tested, 0.62% active. O14672;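 active = inhibition above a per-campaign cutoff equal to the mean of compounds falling between control-based bounds plus 3 SD, cut at about 20% in these data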;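 note: 0% = DMSO wells while the 100% control is not disclosed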
# ADAM10 ctr: ADAM10 inhibition, counter-screen for ADAM17 exosite hits. shares compounds with ADAM17 inh. recombinant ADAM10, EDANS/DABCYL FRET peptide cleavage, 3 h. inhibition, % at 6.95 µM. 2,900 tested, 47% active. AID 743256;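 active = mean inhibition over the triplicate runs exceeds the activity threshold set in the earlier primary screen, cut at about 20% in these data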;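 note: 0% = DMSO wells and 100% = marimastat wells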
# ADAM17 confirm: human ADAM17 inhibition, confirmation; shares compounds with ADAM17 inh; 2,900 tested, 65% active; inhibition, % at 6.95 µM; recombinant ADAM17, EDANS/DABCYL QFRET peptide cleavage;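 active = mean inhibition across replicates above the hit cutoff set in the primary screen, cut at about 8.5% in these data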;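 note: 0% = DMSO wells and 100% = marimastat wells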
# Numbers without * were called inactive; . = not tested or not shown; ! = not active in a repeat.
SMILES,TbMetRS inhib,ADAM17 inh,PLC-beta3 inh,PLC-gamma1 inh,ADAM10 inh,ADAM10 ctr,ADAM17 confirm
COc1ccc(C)cc1NC(=O)CSc1nnc(COc2ccc(Cl)cc2)n1Cc1ccco1,0,11*,-2,0,20,32*,18*
COc1cccc(OC)c1C(=O)Nc1cccc(-c2nc3ccccc3[nH]2)c1,4,8.7*,-7,8,5,-10,-3
C=CCn1c(Cc2ccccc2)n[nH]c1=S,-1,2,4,2,4,.,.
COC(=O)c1cccc(C(=O)N2CCCC(Nc3ccc(C)c(C)c3)C2)c1 (configuration not stated),0,11*,2,2,10,18,7
CC(=O)c1cccc(-c2ccnc3c2CC(C(=O)Nc2cccc(Oc4ccccc4)c2)O3)c1 (configuration not stated),0,9.4*,-5,-2,18,25*,9.9*
CC(=O)Nc1ccc(-c2ccnc3c2CC(C(=O)NCCC(F)(F)F)O3)cc1 (configuration not stated),0,0,2,7,-1,.,.
CN(C)S(=O)(=O)c1cccc(NC(=O)CCCSc2ccccc2)c1,0,3,-1,3,-1,.,.
COCC(C)NC(=O)CSc1nc2ccccc2n1CCc1ccccc1 (configuration not stated),-1,-1,-1,-2,-2,.,.
O=C(NC(=S)Nc1ccc2c(c1)OCCO2)c1cccc2ccccc12,0,11*,4,4,19,18,11*
CCOC(=O)C1=C(C)NC(C)=C(C(=O)OCC)C1c1ccc([N+](=O)[O-])s1,0,9.2*!,-2,-3,-6,24*,12*
Cc1ccc(S(=O)(=O)N(C)CC(=O)O/N=C(\N)c2cccc(Br)c2)cc1,-1,12*,-6,2,8,11,9.7*
Nc1nonc1-c1nc2ccccc2n1CC(=O)N1CCCCC1,0,9.9*,4,3,12,-12,-1
Cc1ccc(CN2CCC(C)(Oc3ccc(Cl)cc3)C2)cc1 (configuration not stated),0,2,4,4,0,.,.
CC(C)CCCCCCNC(=S)Nc1ccc(S(=O)(=O)N2CCOCC2)cc1,-1,9.0*,3,0,16,47*,23*
CC1(C(=O)Nc2ccc3c(c2)OCCO3)CSCC(=O)N1Cc1ccco1 (configuration not stated),0,-5,-1,3,-14,.,.
COc1ccc(C)cc1NC(=O)C1CCN(S(=O)(=O)c2ccc3c(c2)NC(=O)CO3)CC1,-1,-5,-13,0,2,.,.
COc1cc(C2CC=C(C(=O)O)C(c3ccccc3F)N2S(=O)(=O)c2ccc(C)cc2)cc(OC)c1OC (configuration not stated),.,0,2,2,2,.,.
CCCCCCN1CCN(C2CN(Cc3cn(Cc4cccc(Cl)c4)nn3)S(=O)(=O)C2)CC1 (configuration not stated),-2,-3,3,3,-6,.,.
C[C@@]12C(=O)N(c3cccc(Cl)c3)C(=O)N1[C@H](c1ccc(Cl)cc1)[C@@H]1C(=O)N(C3CCCCC3)C(=O)[C@@H]12,0,10*,3,3,14,38*,22*
Cc1cccc(N2CCN(C(=O)CCCn3c(=O)c4cccn4c4cccnc43)CC2)c1C,0,-2,-9,0,-6,.,.
O=C(Nc1ccc(Cl)cc1)Nc1nnc(CSCc2ccccc2Cl)s1,-1,1,3,0,-3,.,.
